Hits are enriched below; roughly 2.8% of the tested compounds scored in any of these assays.
Yeast lifespan up: compounds extending yeast replicative lifespan, primary screen, S. cerevisiae, OD615. 130,000 tested, 0.68% active. inhibition of the nicotinamide effect, % at 10 µM. AID 775, 2007. S. cerevisiae growth with nicotinamide; deaD strain in restrictive glucose medium;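 active means inhibition above a set limit, placed 3 SD over the median of all compounds, cut at about 26% in these data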;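 further: 0% = nicotinamide-treated wells and 100% = cells grown without nicotinamide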
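assay system = DeaD-strain S. cerevisiae | measured by = absorbance at 615 nm | probe or stimulus = nicotinamide 1.5 mM | buffer or medium = CSMM-D glucose medium, restrictive | times = 48 h at 30 °C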
TNAP inh hi DEA: human TNAP enzyme inhibitors, primary screen, biochemical, luminescent, high phosphate acceptor level, uHTS; Alkaline phosphatase, tissue-nonspecific isozyme (Homo sapiens), P05186; purified TNAP, CDP-star luminescence, 1 M DEA; inhibition, % at 20 µM; 200,000 tested, 0.03% active; AID 1135, 2008;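 active means over 50% inhibition of tissue-nonspecific alkaline phosphatase at 20 µM in the single-dose screen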;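 further: plate controls were DMSO wells for no effect and EDTA-quenched wells as full inhibition for full effect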
Target sequence (P05186 whole entry, looked up): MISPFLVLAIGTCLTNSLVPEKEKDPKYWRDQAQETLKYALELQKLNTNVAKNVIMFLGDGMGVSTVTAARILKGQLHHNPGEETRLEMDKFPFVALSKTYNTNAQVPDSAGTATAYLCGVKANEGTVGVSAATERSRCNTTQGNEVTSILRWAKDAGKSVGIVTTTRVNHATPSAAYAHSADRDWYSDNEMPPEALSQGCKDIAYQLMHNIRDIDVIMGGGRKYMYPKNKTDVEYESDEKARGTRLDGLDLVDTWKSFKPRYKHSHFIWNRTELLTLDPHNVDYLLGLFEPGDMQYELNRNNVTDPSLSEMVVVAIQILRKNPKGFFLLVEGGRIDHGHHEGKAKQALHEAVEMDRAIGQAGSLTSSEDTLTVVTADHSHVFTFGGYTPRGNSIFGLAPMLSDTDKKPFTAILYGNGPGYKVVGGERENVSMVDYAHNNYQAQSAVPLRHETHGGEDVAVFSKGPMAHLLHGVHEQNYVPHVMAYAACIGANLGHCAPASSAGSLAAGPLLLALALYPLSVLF
TNAP act hiacc: TNAP activators at high phosphate acceptor level, primary screen, biochemical, luminescence, uHTS; Alkaline phosphatase, tissue-nonspecific isozyme (Homo sapiens), P05186; 200,000 tested, under 10 active; activation factor at 20 µM; purified TNAP, CDP-star luminescence, 1 M DEA, 30 min; stronger effect = higher value; 0 = EDTA background, 1 = DMSO-only activity;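 active means activation factor at least 2 at 20 µM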
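Test system – human TNAP · Doses – 20 µM single point · Incubation – 30 min, room temperature · Signal – luminescent substrate turnover signal · Read-out basis – activation factor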
Yeast growth inh: growth inhibitors of yeast BB579 in restrictive medium, primary screen, yeast lifespan-shortening project, S. cerevisiae. OD615, 48 h. 140,000 tested, 0.51% active. inhibition, % at 10 µM;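 active means inhibition above a set limit, 3 SD over the mean compound inhibition, cut at about 44% in these data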
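test system = yeast BB579 (DeaD) | buffer or medium = restrictive CSMM-D medium | doses = single compound dose of 10 µM, 0.25% DMSO final | times = 4 h preincubation and 48 h exposure at 30 °C | technique = culture absorbance at 615 nm | benchmarks = amphotericin B 10 µg/mL, positive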
TNAP inh noacc: human TNAP enzyme inhibitors, primary screen, biochemical, luminescent, no phosphate acceptor, uHTS; inhibition, % at 20 µM; AID 1012, 2008; Alkaline phosphatase, tissue-nonspecific isozyme (Homo sapiens), P05186; 200,000 tested, 0.26% active; purified TNAP, CDP-star luminescence, 30 min;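 active means tissue-nonspecific alkaline phosphatase inhibition above about 50% at 20 µM in the single-dose screen, limit read from the data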;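 further: 0% = DMSO negative control and 100% = EDTA positive control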
RAM network inh: inhibitors of the yeast RAM network, primary screen, dse1pr::URA3 reporter, 5-FOA selection. S. cerevisiae dse1pr::URA3 reporter, 5-FOA growth OD615, 2 d; analog-sensitive cbk1-as2 kinase mutant strain. inhibition, % at 50 µM. 190,000 tested, 1.8% active;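 active means inhibition above a set limit, 3 SD over mean compound inhibition, cut at about 8.4% in these data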;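 further: 0% = DMSO-only wells with no growth and 100% = 10 µM 1-NA-PP1 full growth; inhibition rescues growth on 5-FOA so higher OD means more RAM inhibition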
Numbers without * were called inactive; / = not tested or not shown.

SMILES	Yeast lifespan up	TNAP inh hi DEA	TNAP act hiacc	Yeast growth inh	TNAP inh noacc	RAM network inh
O=C(Nc1ccccc1)c1cccc(S(=O)(=O)Oc2ccc([N+](=O)[O-])cc2)c1	-5	0	1	-23	-8	10*
Cc1ccc(S(=O)(=O)NCCC(c2ccc(F)cc2)c2ccco2)cc1 (stereo unspecified)	4	0	1	-5	-16	11*
COc1ccc(NC(=O)CC(NCCc2ccccc2)C(=O)O)c(OC)c1 (stereo unspecified)	-7	-9	1.1	-14	-14	1
O=S(=O)(NC1CC2CCC1C2)c1ccc(Br)s1 (stereo unspecified)	-29	-2	1	98*	-11	-1
CCN(C(=O)CSc1nnc2nc(C)cc(C)n12)c1ccccc1	/	-3	1	/	-3	0
O=C(COC(=O)CCc1c[nH]c(=O)[nH]1)Nc1cccc(Cl)c1	-6	-1	1	-14	-7	-1
Cc1[nH]n(-c2ccccc2)c(=O)c1N=Nc1ccc2c(c1)OCO2	/	17	0.8	/	7	3
NC(=O)CSc1ccc(F)cc1	/	-2	1	/	-15	0
CCOc1ccc(C(=O)NC(=S)Nc2cccc(NC(=O)c3ccco3)c2)cc1[N+](=O)[O-]	8	-1	1	-22	-5	8.8*
CC(=O)c1c(C)[nH]c(C(=O)CSc2nnc(C)s2)c1C	/	-2	1	/	-13	3
CCCCCCCC(=O)N/N=C(/C)c1c(O)cc(C)oc1=O	40*	0	1	-13	-4	-1
O=C(O)CCCCCN1C(=O)/C(=C/c2ccncc2)SC1=S	40*	-3	1	-29	14	-1
CCOC(=O)CS(=O)(=O)c1nc(-c2ccccc2)cc(C(F)(F)F)n1	/	-6	1.1	-45	-5	-2
O=C(/C(=C/O)N=Nc1ccccc1)c1ccc(Cl)cc1	/	6	0.9	/	5	7
Cc1[nH]n(-c2ncc(-c3ccccc3)s2)c(=O)c1C(c1ccc(Br)cc1)C(C#N)C#N (stereo unspecified)	19	15	0.8	2	-26	11*
CCc1cc(=O)oc2cc(C)c(CN3CCCC(C)C3)c(O)c12 (stereo unspecified)	30*	-3	1	-35	-5	0
COc1ccccc1C1NC=C([N+](=O)[O-])C=C1[N+](=O)[O-] (stereo unspecified)	6	6	0.9	-33	57*	2
O=C(CCn1c(=O)c2sccc2n(CC(=O)OCc2ccccc2)c1=O)NCc1ccccc1	10	2	1	-46	-3	11*
CCOc1ccccc1C(=O)N[C@H](C(=O)OCc1cc([N+](=O)[O-])cc2c1OCOC2)C(C)C	-3	2	1	-42	8	8.8*
CN(C)S(=O)(=O)c1ccc(C(=O)OCC(=O)c2ccc(OC(F)F)cc2OC(F)F)cc1	-8	-2	1	-73	-5	11*
CCCSc1nc2c3c(sc2c(=O)[nH]1)CC(C)(CC)OC3 (stereo unspecified)	/	0	1	/	-5	8.8*
COc1ccccc1C(CCNS(=O)(=O)c1ccc(C)cc1)c1ccco1 (stereo unspecified)	0	-8	1.1	-15	-6	10.0*
CCOc1ccc(OCC)c(NC(=O)CN2CCN(c3cc(C)ccc3C)CC2)c1	-2	-12	1.1	-29	-14	8.7*
COc1ccc(CNC(=O)CN(Cc2ccc(Cl)cc2)S(=O)(=O)c2ccccc2)cc1	6	-1	1	-30	-4	8.6*
NC(N)=NS(=O)(=O)c1ccc(NC(=S)NC(=O)c2ccc(Br)cc2)cc1	/	-3	1	/	26	8
SMILES	Yeast lifespan up	TNAP inh hi DEA	TNAP act hiacc	Yeast growth inh	TNAP inh noacc	RAM network inh
CCOc1ccc2nc(SCC(=O)c3ccc(Cl)s3)sc2c1	1	-1	1	-19	-5	9.8*
O=C(N/N=C/c1cc2c3c(c1O)CCCN3CCC2)c1ccccc1O	2	19	0.8	62*	-82	7
COc1ccc(Cc2nc(-c3cccs3)no2)cc1	/	-8	1.1	/	-11	1
COc1ccc(CCNc2nc(-c3ccco3)cc(C(F)(F)F)n2)cc1OC	-8	-2	1	14	-2	10*
COc1ccc(OCCCn2c(=O)oc3ccccc32)cc1	/	6	0.9	-31	-1	-1
CC(=O)Nc1ccc(C(=O)CSc2nnc(-c3ccc(O)cc3)n2CC2CCCO2)cc1 (stereo unspecified)	64*	-6	1.1	-23	-11	1
O=S(=O)(Nc1ccc(S(=O)(=O)Nc2ccccc2)cc1)c1ccccc1	-12	6	0.9	-9	-1	1
CCOc1ccc(S(=O)(=O)NC(Cc2cnc[nH]2)C(=O)O)cc1 (stereo unspecified)	/	-4	1	/	-6	0
N/C(Cn1cncn1)=N\NC(=O)C(=O)Nc1cccc(C(F)(F)F)c1	/	-5	1	/	-120	1
CCc1cccc(CC)c1NC(=O)/C(C#N)=C/c1ccccc1C(F)(F)F	8	5	1	-2	-1	3
COc1ccc(CNC(=O)CN(Cc2ccccc2)S(=O)(=O)c2ccc(Cl)cc2)cc1	-15	-2	1	-29	-2	9.2*
Cn1c(SCC(=O)N2CCCc3ccccc32)nnc1-c1c[nH]c2ccccc12	43*	0	1	-45	-13	-1
CC(C)Nc1nc(NC(C)C)nc(C(N)=O)n1	8	-3	1	-59	-6	1
COc1ccc(C/C(C)=N/NC(=O)C2COc3ccccc3O2)cc1 (stereo unspecified)	/	-4	1	/	-7	2
Cc1[nH]n(C(N)=S)c(=O)c1C(c1ccccc1)C(C#N)C#N (stereo unspecified)	18	1	1	-41	-11	-1
Cc1cc(C)c(S(=O)(=O)Nc2ccc[nH]c2=O)c(C)c1	4	3	1	-76	-6	2
CCC(C)(C(=O)NC1CCCCC1)N(Cc1ccco1)C(=O)Cc1cccs1 (stereo unspecified)	-12	7	0.9	-11	18	2
CCCN1C(=O)c2ccc(C(=O)NC3CCCCC3)cc2C1=O	-10	-1	1	-55	-8	4
Cc1cccc2c(SCC(=O)NCC3CCCO3)nc(-c3ccc(F)cc3)nc12 (stereo unspecified)	1	-1	1	-41	-3	0

Screening data from PubChem BioAssay.
